Experimental data taken from ChEMBL document CHEMBL1240329, “Identification and mechanistic characterization of low-molecular-weight inhibitors for HuR” (Nat Chem Biol, 2007).
One block for each molecule: values may come before it. Calls of active or inactive are those of the source. No cut-off for these calls is given here.

Tests used:
PBMC [1] = assay: Inhibition of HuR in anti-CD3 and anti-CD28-stimulated human PBMC assessed as reduction of cytoplasmic protein level after 48 hrs by confocal microscopy; format: functional, cell-based
ELAV-like protein 1 [2] = target: T1, ELAV-like protein 1 (Homo sapiens, UniProt Q15717); assay: Inhibition of recombinant HuR RRM1/RRM2 domain assessed as protein interaction with TMR-labeled A/U-rich element of IL-2 by confocal fluctuation spectroscopy
How it was run: (§1)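 Binding followed as fluorescence anisotropy by 2D-FIDA, converted to fraction bound. Inhibition curves simulated from the fitted HuR–RNA Kd, with actual RNA, HuR and compound levels as boundary conditions. Ten measurements averaged; at least three independent experiments.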

ELAV-like protein 1 [3] = target: T1, ELAV-like protein 1; assay: Inhibition of recombinant HuR RRM1/RRM2 domain assessed as protein interaction with TMR-labeled A/U-rich element of TNFalpha by confocal fluctuation spectroscopy; how it was run: as §1
ELAV-like protein 1 [4] = target: T1, ELAV-like protein 1; assay: Inhibition of recombinant full length HuR assessed as inhibition of protein-IL-2 A/U-rich element interaction-associated release of particle number at 2 uM by 2D-FIDA
PBMC [5] = assay: Inhibition of HuR in anti-CD3 and anti-CD28-stimulated human PBMC assessed as reduction of cytoplasmic protein level at 25 uM after 48 hrs by confocal microscopy; format: functional, cell-based
[6] = Cytotoxicity against human PBMC assessed as cell viability at 25 uM after 48 hrs relative control; format: cell-based; details: read-out: Activity
How it was run: (§2)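 Freshly isolated human PBMCs activated with soluble anti-CD3 plus anti-CD28 and exposed to compound for 48 h. Viability expressed as percent of DMSO control.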

Monocyte [7] = assay: Inhibition of IL1-beta gene expression in LPS/INF-gamma-stimulated human primary monocytes by RT-PCR analysis
Monocyte [8] = assay: Inhibition of COX-2 gene expression in LPS/INF-gamma-stimulated human primary monocytes by RT-PCR analysis
Monocyte [9] = assay: Inhibition of IL-6 gene expression in LPS/INF-gamma-stimulated human primary monocytes by RT-PCR analysis
ELAV-like protein 1 [10] = target: T1, ELAV-like protein 1; assay: Inhibition of recombinant HuR RRM1/RRM2 domain assessed as protein dimerization with TMR-labeled A/U-rich element of TNFalpha by confocal fluctuation spectroscopy
ELAV-like protein 1 [11] = target: T1, ELAV-like protein 1; assay: Inhibition of recombinant HuR RRM1/RRM2 domain assessed as protein dimerization with TMR-labeled A/U-rich element of IL-2 by confocal fluctuation spectroscopy
ELAV-like protein 1 [12] = target: T1, ELAV-like protein 1; assay: Binding affinity recombinant HuR RRM1/RRM2 domain by confocal fluctuation spectroscopy; how it was run: as §1
Monocyte [13] = assay: Inhibition of IL1-beta expression in LPS/INF-gamma-stimulated human primary monocytes by ELISA; format: functional
Monocyte [14] = assay: Inhibition of COX-2 expression in LPS/INF-gamma-stimulated human primary monocytes by ELISA; format: functional
Monocyte [15] = assay: Inhibition of IL-6 expression in LPS/INF-gamma-stimulated human primary monocytes by ELISA; format: functional
[16] = target: Myosin light chain kinase, smooth muscle (Homo sapiens, UniProt Q15746); assay: Inhibition of MYLK
[17] = Cytotoxicity against human PBMC assessed as cell viability at 50 uM after 48 hrs relative control; format: cell-based; details: read-out: Activity; how it was run: as §2
Monocyte [18] = assay: Inhibition of IL1-beta gene expression in LPS/INF-gamma-stimulated human primary monocytes up to 30 uM by RT-PCR analysis; format: functional
Monocyte [19] = assay: Inhibition of COX-2 gene expression in LPS/INF-gamma-stimulated human primary monocytes up to 30 uM by RT-PCR analysis; format: functional
Monocyte [20] = assay: Inhibition of IL-6 gene expression in LPS/INF-gamma-stimulated human primary monocytes up to 30 uM by RT-PCR analysis; format: functional
Monocyte [21] = assay: Inhibition of IL1-beta expression in LPS/INF-gamma-stimulated human primary monocytes up to 30 uM by ELISA; format: functional
Monocyte [22] = assay: Inhibition of COX-2 expression in LPS/INF-gamma-stimulated human primary monocytes up to 30 uM by ELISA; format: functional
Monocyte [23] = assay: Inhibition of IL-6 expression in LPS/INF-gamma-stimulated human primary monocytes up to 30 uM by ELISA; format: functional

T1 sequence (Q15717 whole entry, the tested form may be a part): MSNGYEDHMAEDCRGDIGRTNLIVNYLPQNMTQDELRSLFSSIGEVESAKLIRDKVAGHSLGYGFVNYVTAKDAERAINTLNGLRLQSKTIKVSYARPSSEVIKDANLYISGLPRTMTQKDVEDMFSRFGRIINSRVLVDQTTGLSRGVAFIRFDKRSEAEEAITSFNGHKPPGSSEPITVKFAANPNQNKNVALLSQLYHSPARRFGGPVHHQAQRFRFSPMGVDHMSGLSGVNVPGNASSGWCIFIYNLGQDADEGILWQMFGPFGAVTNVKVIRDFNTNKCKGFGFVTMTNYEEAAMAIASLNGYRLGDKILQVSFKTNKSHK
Myosin light chain kinase, smooth muscle, sequence (Q15746 whole entry): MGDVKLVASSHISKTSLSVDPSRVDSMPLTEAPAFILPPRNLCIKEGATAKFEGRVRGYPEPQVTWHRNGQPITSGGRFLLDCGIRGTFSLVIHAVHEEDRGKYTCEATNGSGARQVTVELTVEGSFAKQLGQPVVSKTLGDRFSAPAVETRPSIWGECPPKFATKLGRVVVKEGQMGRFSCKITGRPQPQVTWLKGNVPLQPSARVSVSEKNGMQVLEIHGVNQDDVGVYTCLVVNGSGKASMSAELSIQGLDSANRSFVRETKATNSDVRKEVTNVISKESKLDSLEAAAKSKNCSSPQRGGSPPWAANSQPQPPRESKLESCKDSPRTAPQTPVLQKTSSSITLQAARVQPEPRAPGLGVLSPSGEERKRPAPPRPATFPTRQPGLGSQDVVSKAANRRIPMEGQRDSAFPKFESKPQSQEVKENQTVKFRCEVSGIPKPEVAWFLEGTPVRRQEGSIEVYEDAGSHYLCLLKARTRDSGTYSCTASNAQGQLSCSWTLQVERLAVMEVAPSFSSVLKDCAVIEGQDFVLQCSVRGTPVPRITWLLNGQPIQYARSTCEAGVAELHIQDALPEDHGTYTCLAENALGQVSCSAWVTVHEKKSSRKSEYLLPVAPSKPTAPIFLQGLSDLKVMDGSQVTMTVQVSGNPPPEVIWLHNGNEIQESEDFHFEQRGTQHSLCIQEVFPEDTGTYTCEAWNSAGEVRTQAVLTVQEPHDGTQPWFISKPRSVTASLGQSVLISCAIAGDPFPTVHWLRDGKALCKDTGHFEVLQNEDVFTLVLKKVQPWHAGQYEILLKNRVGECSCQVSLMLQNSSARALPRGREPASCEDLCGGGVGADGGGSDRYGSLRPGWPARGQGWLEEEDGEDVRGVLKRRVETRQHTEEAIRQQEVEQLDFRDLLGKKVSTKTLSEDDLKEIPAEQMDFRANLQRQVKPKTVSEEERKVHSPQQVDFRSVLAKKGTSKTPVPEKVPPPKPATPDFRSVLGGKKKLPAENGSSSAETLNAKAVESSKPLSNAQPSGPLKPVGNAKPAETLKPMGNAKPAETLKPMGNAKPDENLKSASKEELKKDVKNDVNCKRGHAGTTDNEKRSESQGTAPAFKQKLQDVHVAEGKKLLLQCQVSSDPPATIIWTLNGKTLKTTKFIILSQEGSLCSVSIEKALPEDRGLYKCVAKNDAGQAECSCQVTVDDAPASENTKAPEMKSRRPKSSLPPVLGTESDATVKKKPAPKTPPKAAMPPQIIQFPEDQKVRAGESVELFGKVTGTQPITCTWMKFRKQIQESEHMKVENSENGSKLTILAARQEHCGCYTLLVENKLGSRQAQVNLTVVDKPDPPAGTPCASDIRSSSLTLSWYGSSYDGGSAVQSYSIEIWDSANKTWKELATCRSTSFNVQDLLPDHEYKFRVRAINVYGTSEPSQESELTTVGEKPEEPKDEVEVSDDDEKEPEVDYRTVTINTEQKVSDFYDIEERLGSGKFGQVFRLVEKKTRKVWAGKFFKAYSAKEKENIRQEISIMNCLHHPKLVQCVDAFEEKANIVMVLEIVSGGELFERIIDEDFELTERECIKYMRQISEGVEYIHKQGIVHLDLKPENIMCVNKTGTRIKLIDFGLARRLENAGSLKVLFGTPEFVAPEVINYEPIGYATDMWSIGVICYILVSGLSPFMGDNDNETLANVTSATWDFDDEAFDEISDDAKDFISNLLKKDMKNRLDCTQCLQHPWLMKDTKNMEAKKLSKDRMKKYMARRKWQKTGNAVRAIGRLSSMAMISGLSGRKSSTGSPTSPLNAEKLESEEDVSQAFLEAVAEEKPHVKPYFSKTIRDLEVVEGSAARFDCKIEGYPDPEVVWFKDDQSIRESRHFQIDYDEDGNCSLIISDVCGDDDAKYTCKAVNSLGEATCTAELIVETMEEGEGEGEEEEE

SMILES: Cc1cc(O)cc2cc3c(c(O)c12)C(=O)CCC3O (stereo unspecified)
- inhibition (PBMC [1]): inactive

- Kd (ELAV-like protein 1 [2]): 230 nM
- Kd (ELAV-like protein 1 [3]): 14 nM
- inhibition (ELAV-like protein 1 [4]): Active
- IC50 (Monocyte [7]): 3700 nM
- IC50 (Monocyte [8]): 2100 nM
- IC50 (Monocyte [9]): 2400 nM
- Kd (ELAV-like protein 1 [10]): 0.1 nM
- Kd (ELAV-like protein 1 [11]): 0.1 nM
- Kd (ELAV-like protein 1 [12]): 420 nM
- IC50 [16]: 10000 nM
SMILES: Cc1occ2c1C(=O)c1c(O)ccc(O)c1C2
- inhibition (PBMC [5]): inactive
- viability at 48 h, 25 µM [6]: 94%
- inhibition (Monocyte [13]): Dose-dependent effect
- inhibition (Monocyte [14]): Dose-dependent effect
- inhibition (Monocyte [15]): Dose-dependent effect

SMILES: Cc1cc(O)c2c(O)cccc2c1-c1cc(=O)cc(O)o1 [DEHYDROMUTACTIN]
- inhibition (PBMC [1]): Dose-dependent effect
- viability at 48 h, 50 µM [17]: 97%
- inhibition (Monocyte [18]): inactive
- inhibition (Monocyte [19]): inactive
- inhibition (Monocyte [20]): inactive
- inhibition (Monocyte [13]): inactive
- inhibition (Monocyte [21]): inactive
- inhibition (Monocyte [22]): inactive
- inhibition (Monocyte [23]): inactive

SMILES: Cc1cc(O)cc2oc(Cc3cc(O)cc(=O)o3)cc(=O)c12
- inhibition (Monocyte [19]): inactive
- inhibition (Monocyte [20]): inactive
- inhibition (Monocyte [13]): inactive
- inhibition (Monocyte [21]): inactive
- inhibition (Monocyte [22]): inactive
- inhibition (Monocyte [23]): inactive
